Results taken from ChEMBL document CHEMBL3600382, “A-ring substituted 17β-arylsulfonamides of 17β-aminoestra-1,3,5(10)-trien-3-ol as highly potent reversible inhibitors of steroid sulfatase” (Bioorg Med Chem, 2015).
pIC50, pKi: −log10 of the molar value.

Legend:
Steryl-sulfatase [1] = target: T1, Steryl-sulfatase (Homo sapiens, UniProt P08842); assay: Inhibition of STS (unknown origin) using 4-MUS as substrate measured over 10 mins by fluorescence assay
T1 sequence (P08842 whole entry): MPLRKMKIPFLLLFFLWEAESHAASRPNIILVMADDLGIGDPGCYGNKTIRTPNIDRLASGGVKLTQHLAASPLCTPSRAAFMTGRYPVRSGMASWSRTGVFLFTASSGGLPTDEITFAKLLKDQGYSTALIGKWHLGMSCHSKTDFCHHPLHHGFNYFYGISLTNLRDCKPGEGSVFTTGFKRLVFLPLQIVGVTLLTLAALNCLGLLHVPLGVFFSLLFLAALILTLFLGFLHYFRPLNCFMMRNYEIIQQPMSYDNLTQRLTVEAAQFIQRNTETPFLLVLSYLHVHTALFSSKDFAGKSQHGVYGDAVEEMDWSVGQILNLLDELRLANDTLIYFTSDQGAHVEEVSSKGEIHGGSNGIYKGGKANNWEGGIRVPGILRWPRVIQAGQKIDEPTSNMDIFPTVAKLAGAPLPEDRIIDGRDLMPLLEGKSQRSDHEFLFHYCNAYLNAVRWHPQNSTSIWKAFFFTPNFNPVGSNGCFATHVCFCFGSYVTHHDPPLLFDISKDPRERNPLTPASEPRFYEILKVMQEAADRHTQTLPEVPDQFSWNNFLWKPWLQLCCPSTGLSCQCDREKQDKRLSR
Procedure, shortened: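 Purified STS (10 nM final) in 0.1 M Tris-HCl pH 7.0 containing Triton X-100, 4-MUS 200 µM final, and inhibitor at eleven concentrations (5 nM–5 µM). Ex 360/em 460 fluorescence read over 10 min at 24 °C, in quadruplicate, with no-enzyme controls. Vi/V0 from initial rates fit to a slope-factor equation. For tight binders, Ki app is the y-intercept of IC50 vs [E] (10–80 nM).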

Steryl-sulfatase [2] = target: T1, Steryl-sulfatase; assay: Reversible inhibition of STS (unknown origin) using 4-MUS as substrate measured over 10 mins by fluorescence assay; settings: read-out: Ki(app)
Procedure, shortened: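 Purified STS at 10 nM final with 200 µM 4-MUS in 0.1 M Tris-HCl pH 7.0 (enzyme stock contained Triton X-100). Eleven inhibitor levels, 5 nM–5 µM, were added from DMSO/buffer. 4-Methylumbelliferone fluorescence (ex 360, em 460 nm) was followed for 10 min at 24 °C, in quadruplicate, with no-enzyme controls. Vi/V0 initial rates were fitted for IC50. K_i^app was the IC50-vs-[E]T intercept at 10–80 nM STS.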

[3] = Cytotoxicity against human NCI-ADR-RES cells; format: functional
[4] = Cytotoxicity against human Hs578T cells; format: functional; settings: Hs-578T
NCI-H23 = assay: Cytotoxicity against human NCI-H23 cells; format: functional
OVCAR-5 = assay: Cytotoxicity against human OVCAR5 cells; format: functional
CCRF-CEM = assay: Cytotoxicity against human CCRF-CEM cells; format: functional
MDA-MB-435 = assay: Cytotoxicity against human MDA-MB-435 cells; format: functional
ACHN = assay: Cytotoxicity against human ACHN cells; format: functional
786-0 = assay: Cytotoxicity against human 786-0 cells; format: functional
M14 = assay: Cytotoxicity against human M14 cells; format: functional
MCF7 = assay: Cytotoxicity against human MCF7 cells; format: functional
SNB-75 = assay: Cytotoxicity against human SNB75 cells; format: functional
NCI-H226 = assay: Cytotoxicity against human NCI-H226 cells; format: functional
SF-295 = assay: Cytotoxicity against human SF295 cells; format: functional
LOX IMVI = assay: Cytotoxicity against human LOXIMVI cells; format: functional
MDA-MB-468 = assay: Cytotoxicity against human MDA-MB-468 cells; format: functional
UACC-257 = assay: Cytotoxicity against human UACC257 cells; format: functional
CAKI-1 = assay: Cytotoxicity against human Caki1 cells; format: functional
SK-MEL-2 = assay: Cytotoxicity against human SK-MEL-2 cells; format: functional
OVCAR-8 = assay: Cytotoxicity against human OVCAR8 cells; format: functional
T47D = assay: Cytotoxicity against human T47D cells; format: functional
SR = assay: Cytotoxicity against human SR cells; format: functional
MDA-MB-231 = assay: Cytotoxicity against human MDA-MB-231 cells; format: functional
SK-OV-3 = assay: Cytotoxicity against human SKOV3 cells; format: functional
OVCAR-3 = assay: Cytotoxicity against human OVCAR3 cells; format: functional
MOLT-4 = assay: Cytotoxicity against human MOLT4 cells; format: functional
SF-539 = assay: Cytotoxicity against human SF539 cells; format: functional
[5] = Cytotoxicity against human EKVX cells; format: functional
SF-268 = assay: Cytotoxicity against human SF268 cells; format: functional
HOP-92 = assay: Cytotoxicity against human HOP92 cells; format: functional
RPMI-8226 = assay: Cytotoxicity against human RPMI8226 cells; format: functional
KM12 = assay: Cytotoxicity against human KM12 cells; format: functional
UACC-62 = assay: Cytotoxicity against human UACC62 cells; format: functional
BT-549 = assay: Cytotoxicity against human BT549 cells; format: functional
U-251 = assay: Cytotoxicity against human U251 cells; format: functional
HL-60(TB) = assay: Cytotoxicity against human HL-60(TB) cells; format: functional
HCC 2998 = assay: Cytotoxicity against human HCC2998 cells; format: functional
PC-3 = assay: Cytotoxicity against human PC3 cells; format: functional
A498 = assay: Cytotoxicity against human A498 cells; format: functional
SW-620 = assay: Cytotoxicity against human SW620 cells; format: functional
NCI-H460 = assay: Cytotoxicity against human NCI-H460 cells; format: functional
SK-MEL-5 = assay: Cytotoxicity against human SK-MEL-5 cells; format: functional
COLO 205 = assay: Cytotoxicity against human COLO205 cells; format: functional
IGROV-1 = assay: Cytotoxicity against human IGROV1 cells; format: functional
SN12C = assay: Cytotoxicity against human SN12C cells; format: functional
A549 = assay: Cytotoxicity against human A549 cells; format: functional
TK-10 = assay: Cytotoxicity against human TK10 cells; format: functional
RXF 393 = assay: Cytotoxicity against human RXF393 cells; format: functional
HT-29 = assay: Cytotoxicity against human HT-29 cells; format: functional

C[C@]12CC[C@@H]3c4cc(Br)c(O)cc4CC[C@H]3[C@@H]1CC[C@@H]2NS(=O)(=O)c1cccc(C(F)(F)F)c1
7.02: pIC50 (Steryl-sulfatase [1])

C[C@]12CC[C@@H]3c4ccc(O)c([N+](=O)[O-])c4CC[C@H]3[C@@H]1CC[C@@H]2NS(=O)(=O)c1ccc(-c2ccccc2)cc1
9.00: pKi (Steryl-sulfatase [2])

C[C@]12CC[C@@H]3c4ccc(O)c(Br)c4CC[C@H]3[C@@H]1CC[C@@H]2NS(=O)(=O)c1cccc(C(F)(F)F)c1
7.31: pIC50 (Steryl-sulfatase [1])

CC(C)(C)c1ccc(S(=O)(=O)N[C@H]2CC[C@H]3[C@@H]4CCc5c(ccc(O)c5[N+](=O)[O-])[C@H]4CC[C@]23C)cc1
8.10: pIC50 (Steryl-sulfatase [1])

C[C@]12CC[C@@H]3c4ccc(O)c([N+](=O)[O-])c4CC[C@H]3[C@@H]1CC[C@@H]2NS(=O)(=O)c1cccc(Br)c1
1500 nM: GI50 (MDA-MB-231)
7.92: pIC50 (Steryl-sulfatase [1])
1000 nM: GI50 [3] | GI50 (NCI-H23) | GI50 (OVCAR-5) | GI50 (CCRF-CEM) | GI50 (MDA-MB-435) | GI50 (ACHN) | GI50 (786-0) | GI50 (M14) | GI50 (SNB-75) | GI50 (NCI-H226) | GI50 (SF-295) | GI50 (LOX IMVI) | GI50 (UACC-257) | GI50 (CAKI-1) | GI50 (SK-MEL-2) | GI50 (OVCAR-8) | GI50 (SR) | GI50 (SK-OV-3) | GI50 (OVCAR-3) | GI50 (MOLT-4) | GI50 (SF-539) | GI50 [5] | GI50 (SF-268) | GI50 (HOP-92) | GI50 (RPMI-8226) | GI50 (KM12) | GI50 (UACC-62) | GI50 (U-251) | GI50 (HL-60(TB)) | GI50 (HCC 2998) | GI50 (PC-3) | GI50 (A498) | GI50 (SW-620) | GI50 (NCI-H460) | GI50 (SK-MEL-5) | GI50 (COLO 205) | GI50 (IGROV-1) | GI50 (SN12C) | GI50 (A549) | GI50 (TK-10) | GI50 (RXF 393) | GI50 (HT-29)
2100 nM: GI50 [4]
2500 nM: GI50 (T47D)
2200 nM: GI50 (MDA-MB-468)
1600 nM: GI50 (BT-549)
1900 nM: GI50 (MCF7)

CC(C)(C)c1ccc(S(=O)(=O)N[C@H]2CC[C@H]3[C@@H]4CCc5cc(O)c([N+](=O)[O-])cc5[C@H]4CC[C@]23C)cc1
7.09: pIC50 (Steryl-sulfatase [1])
